Results collected from several papers.
Target: Activated CDC42 kinase 1 (TNK2, Homo sapiens, UniProt Q07912)

COc1ncccc1-c1cnn2ccc(N3CCN(C(=O)OC(C)C)CC3)nc12
remaining binding (binding; competition with immobilised ligand; 1 µM): 94%

CC(C)(C)c1cc(C=C(C#N)C#N)cc(Br)c1O
remaining activity (enzyme activity; inhibitor; 0.5 µM): 93.1%

Cn1cc(-c2cc(F)cc(N3CCn4c(cc5c4CCCC5)C3=O)c2CO)cc(Nc2ccc(N3CCN(C4COC4)CC3)cn2)c1=O
inhibition (enzyme activity; inhibitor; 0.1 µM): 1%

Cn1cncc1[C@](O)(COc1ccc(C#N)cc1-c1ccc(OC(F)(F)F)cc1)c1ccc(C#N)cc1
remaining binding (cell-free assay; competition with immobilised ligand; 1 µM): 100%

COc1cc(Cl)c(C(=O)N[C@@H](CN[C@H]2CC[C@@H](N)CC2)Cc2ccc(C#N)cc2)cc1-c1ccc(CN[C@H](C)c2ccc(C)cc2)o1
remaining activity (enzyme activity; inhibitor; 1 µM): 107%

Nc1ncc(-c2nc(N3CCOCC3)nc(N3CCOCC3)n2)c(C(F)F)n1
remaining binding (binding; competition with immobilised ligand; 10 µM): 85%

Cn1cc(-c2cccc(N3CCc4c(sc5c4CC(C)(C)C5)C3=O)c2CO)cc(Nc2ccncn2)c1=O
inhibition (enzyme activity; inhibitor; 1 µM): 0%

O=c1[nH]c2ccccc2n1C1CCN(Cc2ccc(-c3[nH]c4cc5ncnc5cc4nc3-c3ccccc3)cc2)CC1
remaining signal (cell-free assay; 0.5 µM): 92.3%

COc1cc(Nc2ncc(F)c(Nc3ccc4c(n3)NC(=O)C(C)(C)O4)n2)cc(OC)c1OC
inhibition (binding; 10 µM): 99%
